According to ChEMBL document CHEMBL4371044, “Celastrol Promotes Weight Loss in Diet-Induced Obesity by Inhibiting the Protein Tyrosine Phosphatases PTP1B and TCPTP in the Hypothalamus” (J Med Chem, 2018):
pIC50: −log10 of the molar value. Active and inactive are the calls of the source. The rule behind the calls is not given here.

Tests used:
[1] = molecular target: T1, Tyrosine-protein phosphatase non-receptor type 1 (Homo sapiens, UniProt P18031); test: Inhibition of human N-terminal His6-tagged PTP1B catalytic domain (1 to 393 residues) expressed in Escherichia coli strain Rosetta2 (DE3) using DiFMUP as substrate preincubated for 10 mins followed by substrate addition and measured after 10 mins by fluorescence assay
T1 sequence (P18031 whole entry): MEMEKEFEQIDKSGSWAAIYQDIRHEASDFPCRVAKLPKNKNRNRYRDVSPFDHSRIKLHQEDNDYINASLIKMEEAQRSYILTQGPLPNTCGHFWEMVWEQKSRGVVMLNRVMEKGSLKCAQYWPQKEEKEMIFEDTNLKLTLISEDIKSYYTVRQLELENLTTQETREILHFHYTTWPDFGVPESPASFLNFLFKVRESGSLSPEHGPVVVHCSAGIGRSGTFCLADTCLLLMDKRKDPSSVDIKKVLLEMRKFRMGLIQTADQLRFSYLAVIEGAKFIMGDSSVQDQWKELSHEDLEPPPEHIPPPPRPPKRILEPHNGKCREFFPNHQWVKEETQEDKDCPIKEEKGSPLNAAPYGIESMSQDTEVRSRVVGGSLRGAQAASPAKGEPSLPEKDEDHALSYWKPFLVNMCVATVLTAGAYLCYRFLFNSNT
Outline: (§1)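 Tag-cleaved, SEC-purified enzyme at 1 nM, preincubated 10 min with compound at 15 concentrations from 0–500 μM (5% DMSO final) in 25 mM Bis-Tris propane pH 7.5, 50 mM NaCl, 2 mM EDTA. DiFMUP added at each construct's Km (10, 7, 10, 9 μM for PTP1B1−298, PTP1B1−393, TCPTP1−296, TCPTP1−336). Read ex 358/em 455 nm continuously 10 min at 37 °C; triplicate; log(inhibitor)-response fit.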

[2] = molecular target: T2, Tyrosine-protein phosphatase non-receptor type 2 (Homo sapiens, UniProt P17706); test: Inhibition of human N-terminal His6-tagged TCPTP catalytic domain (1 to 336 residues) expressed in Escherichia coli strain Rosetta2 (DE3) using DiFMUP as substrate preincubated for 10 mins followed by substrate addition and measured after 10 mins by fluorescence assay; outline: as §1
T2 sequence (P17706 whole entry): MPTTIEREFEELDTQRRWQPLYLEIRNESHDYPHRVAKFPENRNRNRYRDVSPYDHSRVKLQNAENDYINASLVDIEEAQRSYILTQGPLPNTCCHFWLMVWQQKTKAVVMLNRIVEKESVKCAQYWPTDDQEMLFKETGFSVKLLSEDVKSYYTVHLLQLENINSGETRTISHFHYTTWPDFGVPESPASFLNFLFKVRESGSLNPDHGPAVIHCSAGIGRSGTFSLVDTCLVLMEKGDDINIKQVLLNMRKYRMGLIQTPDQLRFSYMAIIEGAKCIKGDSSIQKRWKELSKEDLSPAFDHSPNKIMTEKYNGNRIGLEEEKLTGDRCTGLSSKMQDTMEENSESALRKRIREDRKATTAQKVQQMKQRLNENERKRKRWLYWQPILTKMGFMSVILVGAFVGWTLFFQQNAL

[3] = molecular target: T3, Tyrosine-protein phosphatase non-receptor type 1 (Homo sapiens) (UniProt P18031); test: Inhibition of human N-terminal His6-tagged PTP1B catalytic domain (1 to 393 residues) expressed in Escherichia coli strain Rosetta2 (DE3) at 500 uM using DiFMUP as substrate preincubated for 10 mins followed by substrate addition and measured after 10 mins by fluorescence assay
T3 sequence (whole entry): T1 sequence (P18031 whole entry)

[4] = molecular target: T4, Tyrosine-protein phosphatase non-receptor type 2 (Homo sapiens) (UniProt P17706); test: Inhibition of human N-terminal His6-tagged TCPTP catalytic domain (1 to 336 residues) expressed in Escherichia coli strain Rosetta2 (DE3) at 500 uM using DiFMUP as substrate preincubated for 10 mins followed by substrate addition and measured after 10 mins by fluorescence assay
T4 sequence (whole entry): T2 sequence (P17706 whole entry)

Row | pIC50 [1] | pIC50 [2] | Compound | inhibition [3] | inhibition [4]
1 | 3.04 | 3.32 | Nc1ccc(NC(=O)C(=O)O)cc1 | – | –
2 | – | – | CC1=C(CO)C(=O)O[C@@H]([C@@H](C)[C@H]2CC[C@H]3[C@@H]4C[C@H]5O[C@]56[C@@H](O)C=CC(=O)[C@]6(C)[C@H]4CC[C@]23C)C1 | inactive | inactive
3 | – | – | Cc1c(O)c(O)cc2c1CC=C1[C@@]2(C)CC[C@@]2(C)[C@@H]3C[C@](C)(C(=O)O)CC[C@]3(C)CC[C@]12C | Active | Active
